Broadly, the IC50 is the concentration that inhibits the measured activity by half.

This is an account of results in ChEMBL document CHEMBL1146986, “Synthesis and SAR studies of very potent imidazopyridine antiprotozoal agents” (Bioorg Med Chem Lett, 2006).

Activity calls are given as the source filed them. The calls are words filed in the database; no cut-off is given here.

The target in assay [1] is cGMP-dependent protein kinase (Eimeria tenella, UniProt Q8MMZ8). Nature of the assay: Inhibitory activity against PKG.
Chain of cGMP-dependent protein kinase (Q8MMZ8 whole entry): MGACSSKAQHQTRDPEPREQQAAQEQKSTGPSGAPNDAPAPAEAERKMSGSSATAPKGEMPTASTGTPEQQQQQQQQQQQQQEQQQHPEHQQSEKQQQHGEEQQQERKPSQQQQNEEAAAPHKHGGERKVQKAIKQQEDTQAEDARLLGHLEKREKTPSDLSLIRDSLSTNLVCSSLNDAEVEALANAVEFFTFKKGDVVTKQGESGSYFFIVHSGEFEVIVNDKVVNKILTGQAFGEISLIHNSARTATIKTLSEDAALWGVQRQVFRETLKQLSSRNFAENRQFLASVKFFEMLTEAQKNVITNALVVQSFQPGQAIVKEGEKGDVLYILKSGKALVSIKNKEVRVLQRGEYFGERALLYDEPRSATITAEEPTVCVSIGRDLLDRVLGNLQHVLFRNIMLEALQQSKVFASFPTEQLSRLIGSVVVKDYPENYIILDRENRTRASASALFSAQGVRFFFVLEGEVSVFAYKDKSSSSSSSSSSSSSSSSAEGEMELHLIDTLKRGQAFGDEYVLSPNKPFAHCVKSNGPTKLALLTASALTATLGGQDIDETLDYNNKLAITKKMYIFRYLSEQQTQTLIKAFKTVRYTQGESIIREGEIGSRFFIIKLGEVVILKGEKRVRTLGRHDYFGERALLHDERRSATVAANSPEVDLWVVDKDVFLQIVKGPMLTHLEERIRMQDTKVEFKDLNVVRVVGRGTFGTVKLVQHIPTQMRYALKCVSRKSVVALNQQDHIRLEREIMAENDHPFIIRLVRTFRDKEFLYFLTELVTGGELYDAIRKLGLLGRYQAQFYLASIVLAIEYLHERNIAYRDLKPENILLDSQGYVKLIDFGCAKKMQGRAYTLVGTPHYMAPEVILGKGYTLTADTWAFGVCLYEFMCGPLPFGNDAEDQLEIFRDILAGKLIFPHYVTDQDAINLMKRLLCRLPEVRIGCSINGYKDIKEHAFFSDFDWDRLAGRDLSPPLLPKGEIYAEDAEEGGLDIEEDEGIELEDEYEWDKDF
Assay [2] relates to Eimeria tenella. Put plainly: Antiparasitic activity against Eimeria tenella in chicken at 25 ppm in feed assessed as percent reduction in oocyst. The format is functional. The arrangement: scale not given: the % may be the effect or the level left. In short, it runs like this: (§1)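 Infected chickens given compound orally in feed (ppm), seven-day in vivo efficacy model; activity quantified from oocyst shedding and graded as percent oocyst reduction versus infection.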

In assay [3] the test system is Eimeria acervulina. Nature of the assay: Antiparasitic activity against Eimeria acervulina in chicken at 25 ppm in feed assessed as percent reduction in oocyst. Format: functional. More on the design: scale not given: the % may be the effect or the level left. In short, it runs like this:
as §1

The subject of assay [4] is Eimeria acervulina. Put plainly: Antiparasitic activity against Eimeria acervulina in chicken at 12.5 ppm in feed assessed as percent reduction in oocyst. The format is functional. The arrangement: scale not given: the % may be the effect or the level left. In short, it runs like this:
as §1

In assay [5] the test system is Eimeria tenella. Nature of the assay: Antiparasitic activity against Eimeria tenella in chicken at 12.5 ppm in feed assessed as percent reduction in oocyst. The format is functional. The arrangement: scale not given: the % may be the effect or the level left. In a few lines: as §1
For assay [6], the system named is Salmonella typhimurium. Put plainly: […] against Salmonella Typhimurium TA98 at 3000 ug/plate by Ames microbial mutagenesis assay. The format is functional, organism-based. The following applies: Salmonella enterica subsp. enterica serovar Typhimurium. In short, it runs like this:
(§2)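 Plate-incorporation reverse mutation test: about 10^8 bacterial cells in molten top agar are mixed with test article in DMSO and cofactor plus S9 fraction (50 µL/plate) from induced male Sprague–Dawley rats. Plated in triplicate and incubated 37 °C for 48 h. Revertant colonies are counted automatically, as mean ± standard deviation (n = 3). A twofold or greater increase over solvent control counts as positive.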

Assay [7] has as its system Eimeria tenella. Nature of the assay: Antiparasitic activity against Eimeria tenella in chicken at 6.25 ppm in feed assessed as percent reduction in oocyst. Format: functional. More on the design: scale not given: the % may be the effect or the level left. In short, it runs like this:
(§3)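 Seven-day in vivo anticoccidial model in chickens infected with E. tenella and E. acervulina. Compound is given orally in feed (ppm). Oocyst shedding from infected birds is quantified, and activity is graded by percent oocyst reduction.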

In assay [8] the test system is Salmonella typhimurium. Put plainly: […] against Salmonella Typhimurium TA98 at 6000 ug/plate by Ames microbial mutagenesis assay. The format is functional, organism-based. Particulars: Salmonella enterica subsp. enterica serovar Typhimurium. In a few lines: as §2
Assay [9] concerns Eimeria acervulina. Nature of the assay: Antiparasitic activity against Eimeria acervulina in chicken at 6.25 ppm in feed assessed as percent reduction in oocyst. Format: functional. More on the design: scale not given: the % may be the effect or the level left. In short, it runs like this:
as §3

For assay [10], the system named is Salmonella typhimurium. Put plainly: […] against Salmonella Typhimurium TA100 at 3000 ug/plate by Ames microbial mutagenesis assay. The following applies: Salmonella enterica subsp. enterica serovar Typhimurium. The format is functional, organism-based. In short, it runs like this:
as §2

In assay [11] the test system is Salmonella typhimurium. Put plainly: […] against Salmonella Typhimurium TA100 at 6000 ug/plate by Ames microbial mutagenesis assay. The format is functional, organism-based. The following applies: Salmonella enterica subsp. enterica serovar Typhimurium. In short, it runs like this: as §2

`CNc1nccc(-c2c(-c3ccc(F)cc3)nc3cc(CN(C)C)ccn23)n1` had an IC50 in [1] of 170 pM. Moreover, the Activity entry in the assay with Eimeria tenella [2] and in the assay with Eimeria acervulina [3] was “>=80%” each time.
In [1], `Nc1nccc(-c2c(-c3ccc(F)cc3)nc3cc(Cl)ccn23)n1` came in with a half-maximal inhibitory concentration (IC50) of 2700 pM. Besides, the Activity with Eimeria tenella [2] and in the assay with Eimeria acervulina [3] was under 50% throughout.
The compound `Nc1nccc(-c2c(-c3ccc(F)cc3)nc3cc(C4CCNCC4)ccn23)n1` showed an IC50 in assay [1] of 50 pM. Also, the Activity in the assay on Eimeria tenella [2] and with Eimeria acervulina [3] was under 50% throughout.
With `CNCc1ccn2c(-c3ccnc(N)n3)c(-c3ccc(F)cc3)nc2c1`, the IC50 in assay [1] came to 150 pM. Further, the Activity with Eimeria tenella [2] and in the assay on Eimeria acervulina [3] was under 50% throughout.
Regarding `CCCNc1nccc(-c2c(-c3ccc(F)cc3)nc3cc(CN(C)C)ccn23)n1`, in assay [1], the 50% inhibitory concentration (IC50) stood at 130 pM. Further, the Activity entry in the assay on Eimeria acervulina [4] and in the assay on Eimeria tenella [5] was “>=80%” in each case.
In turn, `CN1CCC(c2ccn3c(-c4ccnc(N)n4)c(-c4ccc(F)cc4)nc3c2)CC1` displayed an IC50 in assay [1] of 40 pM. The result in the assay with Salmonella typhimurium [6], with Salmonella typhimurium [8], in the assay on Salmonella typhimurium [10] and in the assay with Salmonella typhimurium [11] was Active. The Activity entry is “>=80%” in the assay with Eimeria tenella [7], 50% with Eimeria acervulina [4] and “>=80%” in the assay with Eimeria acervulina [9].
In [1], `Nc1nccc(-c2c(-c3ccc(F)cc3)nc3cc(CO)ccn23)n1` displayed a half-maximal inhibitory concentration (IC50) of 2700 pM. Besides, the Activity in the assay with Eimeria tenella [2] and with Eimeria acervulina [3] was under 50% in each case.
As to `NCc1ccn2c(-c3ccnc(N)n3)c(-c3ccc(F)cc3)nc2c1`, 180 pM corresponded to half-maximal inhibition in assay [1] (IC50). Besides, the Activity with Eimeria tenella [2] and in the assay on Eimeria acervulina [3] was under 50% throughout.
As to `CN(C)Cc1ccn2c(-c3ccnc(NCC(C)(C)C)n3)c(-c3ccc(F)cc3)nc2c1`, in [1], the half-inhibitory concentration (IC50) was 150 pM. Moreover, the Activity result in the assay with Eimeria acervulina [4] and in the assay with Eimeria tenella [5] was “>=80%” throughout.
`CN(C)Cc1ccn2c(-c3ccnc(N)n3)c(-c3ccc(F)cc3)nc2c1` came in with a 50% inhibitory concentration (IC50) in assay [1] of 110 pM. Besides, the outcome in the assay on Salmonella typhimurium [6], in the assay with Salmonella typhimurium [8], with Salmonella typhimurium [10] and in the assay on Salmonella typhimurium [11] was Active. The Activity in the assay on Eimeria tenella [7] is given as 50%; in the assay on Eimeria acervulina [4], “>=80%”; in the assay with Eimeria acervulina [9], 50%; with Eimeria tenella [5], “>=80%”.
In turn, `CN(C)Cc1ccn2c(-c3ccncn3)c(-c3ccc(F)cc3)nc2c1` displayed an IC50 in [1] of 1900 pM. Besides, the Activity with Eimeria tenella [2] and in the assay on Eimeria acervulina [3] was under 50% each time.
`COc1nccc(-c2c(-c3ccc(F)cc3)nc3cc(CN(C)C)ccn23)n1` displayed an IC50 in assay [1] of 2600 pM. The Activity in the assay with Eimeria tenella [2] and in the assay with Eimeria acervulina [3] was under 50% each time.
On to `CN(C)Cc1ccn2c(-c3ccnc(NCc4ccccc4)n3)c(-c3ccc(F)cc3)nc2c1`, for which the IC50 in assay [1] turned out to be 81 pM. The Activity entry with Eimeria tenella [2] and in the assay with Eimeria acervulina [3] was “>=80%” in each case.
The compound `N#Cc1ccn2c(-c3ccnc(N)n3)c(-c3ccc(F)cc3)nc2c1` registered an IC50 in [1] of 11300 pM. Besides, the Activity in the assay with Eimeria tenella [2] and in the assay with Eimeria acervulina [3] was under 50% throughout.
Regarding `CN(C)Cc1ccn2c(-c3ccnc(N(C)C)n3)c(-c3ccc(F)cc3)nc2c1`, in [1], the IC50 turned out to be 2500 pM. In addition, the Activity in the assay with Eimeria tenella [2] and in the assay with Eimeria acervulina [3] was under 50% each time.
